# Assay results taken from ChEMBL document CHEMBL4118152, “Discovery of Potent and Selective Periphery-Restricted Quinazoline Inhibitors of the Cyclic Nucleotide Phosphodiesterase PDE1” (J Med Chem, 2018).
# Key:
# [1] = biological target: D(1A) dopamine receptor (Homo sapiens) (UniProt P21728); assay: Inhibition of human dopamine D1 receptor at 10 uM relative to control
# [2] = biological target: Muscarinic acetylcholine receptor M4 (Homo sapiens) (UniProt P08173); assay: Inhibition of human muscarinic M4 receptor at 10 uM relative to control
# [3] = biological target: 3',5'-cyclic-AMP phosphodiesterase 7B (Homo sapiens, UniProt Q9NP56); assay: Inhibition of full length recombinant human PDE7B using 3',5'-[3H]cAMP as substrate after 30 mins by scintillation proximity assay
# Procedure, shortened: (§1)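 Enzymes were human except PDE6A, which was bovine. Each was assayed with cAMP or cGMP substrate, as appropriate to the enzyme, at concentrations below 1/3 of Km. IC50 values are mean ± SEM from n = 3 or more.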
# CYP3A4 = CYP3A4 (Homo sapiens, UniProt P08684); assay: Inhibition of CYP3A4 (unknown origin) at 10 uM relative to control; type: ADME
# MAO-A = MAO-A (Homo sapiens, UniProt P21397); assay: Inhibition of human MAO-A at 10 uM relative to control
# [4] = biological target: Glutamate receptor ionotropic, kainate (Rattus norvegicus) (UniProt P22756+Q01812+P42260+P42264+Q63273); assay: Inhibition of rat brain Glutamate receptor, ionotropic kainate assessed as [3H]kainic acid uptake at 10 uM after 60 mins by scintillation counting analysis relative to control
# [5] = biological target: High affinity cGMP-specific 3',5'-cyclic phosphodiesterase 9A (Homo sapiens, UniProt O76083); assay: Inhibition of full length recombinant human PDE9A1 using 3',5'-[3H]cGMP as substrate after 30 mins by scintillation proximity assay; procedure, shortened: as §1
# [6] = biological target: Muscarinic acetylcholine receptor M2 (Homo sapiens) (UniProt P08172); assay: Inhibition of human muscarinic M2 receptor at 10 uM relative to control
# [7] = biological target: Cannabinoid receptor 1 (Homo sapiens) (UniProt P21554); assay: Inhibition of human cannabinoid CB1 receptor at 10 uM relative to control
# [8] = biological target: Angiotensin-converting enzyme (Homo sapiens) (UniProt P12821); assay: Inhibition of recombinant human Acetylcholinesterase using acetylthiocholine as substrate at 10 uM after 30 mins by spectrophotometric method relative to control
# Rattus norvegicus [9] = species on record: Rattus norvegicus; assay: Displacement of [3H]CGP 39653 from rat brain Glutamate receptor ionotropic, NMDA at 10 uM after 60 mins by scintillation counting analysis relative to control
# [10] = Fraction unbound in Wistar Hannover rat plasma at 1 mg/kg, sc measured at 4 hrs post dose by LC-MS/MS analysis; type: ADME, organism-based; conditions: in vivo
# CYP2C19 = CYP2C19 (Homo sapiens, UniProt P33261); assay: Inhibition of human CYP2C19 at 10 uM relative to control; type: ADME
# [11] = biological target: Androgen receptor (Homo sapiens) (UniProt P10275); assay: Inhibition of human Androgen receptor at 10 uM relative to control
# [12] = Drug uptake in Wistar Hannover rat cerebrospinal fluid at 1 mg/kg, sc measured at 0.5 hrs post dose by LC-MS/MS analysis; type: ADME, organism-based; conditions: read-out: Drug uptake
# Procedure, shortened: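 Rats were dosed subcutaneously at 1 mg/kg. CSF, plasma and brain were sampled at 0.5, 1, 2 and 4 h post dose and analysed for drug concentration. Values are means at each time point.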
# [13] = biological target: Melatonin receptor type 1A (Homo sapiens) (UniProt P48039); assay: Inhibition of human MT1A at 10 uM relative to control
# Homo sapiens [14] = species on record: Homo sapiens; assay: Selectivity ratio of IC50 for full length recombinant human PDE7B to IC50 for full length recombinant human PDE1B1
# Procedure, shortened: (§2)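 IC50s were measured against recombinant PDEs, all human except PDE6A (bovine). Each enzyme was given its appropriate cAMP or cGMP substrate at below 1/3 of its Km. IC50s are the mean of n = 3 or more. The selectivity ratio is the IC50 for the other PDE divided by the IC50 for PDE1B1 or PDE1A.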
# Homo sapiens [15] = species on record: Homo sapiens; assay: Selectivity ratio of IC50 for full length recombinant human PDE8B to IC50 for full length recombinant human PDE1A; procedure, shortened: as §2
# [16] = biological target: Kappa-type opioid receptor (Homo sapiens) (UniProt P41145); assay: Inhibition of human kappa opioid receptor at 10 uM relative to control
# [17] = biological target: Beta-2 adrenergic receptor (Homo sapiens) (UniProt P07550); assay: Inhibition of human beta 2 adrenergic receptor at 10 uM relative to control
# Homo sapiens [18] = species on record: Homo sapiens; assay: Selectivity ratio of IC50 for full length recombinant human PDE2A1 to IC50 for full length recombinant human PDE1B1; procedure, shortened: as §2
# [19] = biological target: Histamine H1 receptor (Homo sapiens) (UniProt P35367); assay: Inhibition of human histamine H1 receptor at 10 uM relative to control
# [20] = biological target: Motilin receptor (Homo sapiens) (UniProt O43193); assay: Inhibition of human Motilin receptor at 10 uM relative to control
# [21] = biological target: Cannabinoid receptor 2 (Homo sapiens) (UniProt P34972); assay: Inhibition of human Cannabinoid CB2 receptor at 10 uM relative to control
# Caspase-3 (Homo sapiens) = Caspase-3 (Homo sapiens) (UniProt P42574); assay: Inhibition of recombinant human Caspase-3 using benzyloxycarbonyl- Asp-Glu-Val-Asp-AFC as substrate at 10 uM after 60 mins by fluorimetric method relative to control
# [22] = biological target: Rod cGMP-specific 3',5'-cyclic phosphodiesterase subunit alpha (Bos taurus, UniProt P11541); assay: Inhibition of bovine retina PDE6A using 3',5'-[3H]cGMP as substrate after 30 mins by scintillation proximity assay; procedure, shortened: as §1
# [23] = biological target: 5-hydroxytryptamine receptor 1A (Homo sapiens) (UniProt P08908); assay: Inhibition of human 5-HT1A receptor at 10 uM relative to control
# Homo sapiens [24] = species on record: Homo sapiens; assay: Selectivity ratio of IC50 for full length recombinant human PDE9A1 to IC50 for full length recombinant human PDE1A; procedure, shortened: as §2
# [25] = biological target: Muscarinic acetylcholine receptor M5 (Homo sapiens) (UniProt P08912); assay: Inhibition of human muscarinic M5 receptor at 10 uM relative to control
# [26] = biological target: Carbonic anhydrase 2 (Homo sapiens) (UniProt P00918); assay: Inhibition of human carbonic anhydrase 2 using 4-nitrophenyl acetate as substrate at 10 uM after 20 mins by spectrophotometric method relative to control
# Rattus norvegicus [27] = species on record: Rattus norvegicus; assay: Displacement of [3H]batrachotoxinin from rat brain Sodium channel site 2 at 10 uM after 60 mins by scintillation counting analysis relative to control
# [28] = biological target: 5-hydroxytryptamine receptor 4 (Homo sapiens) (UniProt Q13639); assay: Inhibition of human 5-HT4E receptor at 10 uM relative to control
# [29] = biological target: 5-hydroxytryptamine receptor 2C (Homo sapiens) (UniProt P28335); assay: Inhibition of human 5-HT2C receptor at 10 uM relative to control
# [30] = Fraction unbound in Wistar Hannover rat plasma at 1 mg/kg, sc measured at 2 hrs post dose by LC-MS/MS analysis; type: ADME, organism-based; conditions: in vivo
# Rattus norvegicus [31] = species on record: Rattus norvegicus; assay: Inhibition of rat GABA-A receptor at 10 uM relative to control
# [32] = biological target: Vasopressin V2 receptor (Homo sapiens) (UniProt P30518); assay: Inhibition of human Vasopressin 2 receptor at 10 uM relative to control
# Vasopressin V2 receptor (Homo sapiens), sequence (P30518 whole entry): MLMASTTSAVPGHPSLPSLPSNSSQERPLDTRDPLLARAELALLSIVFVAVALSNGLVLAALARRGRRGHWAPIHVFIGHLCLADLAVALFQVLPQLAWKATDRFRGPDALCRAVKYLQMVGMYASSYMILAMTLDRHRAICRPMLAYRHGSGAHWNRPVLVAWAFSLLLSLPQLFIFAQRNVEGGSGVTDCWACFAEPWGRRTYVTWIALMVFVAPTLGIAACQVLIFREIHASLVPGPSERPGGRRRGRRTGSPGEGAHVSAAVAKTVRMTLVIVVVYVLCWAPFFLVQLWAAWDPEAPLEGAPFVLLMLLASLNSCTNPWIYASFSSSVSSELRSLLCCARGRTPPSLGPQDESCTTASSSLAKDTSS
# 5-hydroxytryptamine receptor 1A (Homo sapiens), sequence (P08908 whole entry): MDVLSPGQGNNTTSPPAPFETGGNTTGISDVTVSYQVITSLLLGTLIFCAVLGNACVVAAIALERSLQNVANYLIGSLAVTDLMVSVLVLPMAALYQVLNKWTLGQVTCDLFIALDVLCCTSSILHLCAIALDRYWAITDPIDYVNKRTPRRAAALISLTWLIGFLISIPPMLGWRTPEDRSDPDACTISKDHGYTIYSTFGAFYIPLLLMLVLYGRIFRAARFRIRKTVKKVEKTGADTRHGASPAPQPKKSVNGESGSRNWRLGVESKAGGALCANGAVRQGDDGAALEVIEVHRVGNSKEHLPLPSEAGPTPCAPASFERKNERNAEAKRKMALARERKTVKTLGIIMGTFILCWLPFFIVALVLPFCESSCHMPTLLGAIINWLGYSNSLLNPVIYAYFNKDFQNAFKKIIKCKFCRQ
# Androgen receptor (Homo sapiens), sequence (P10275 whole entry): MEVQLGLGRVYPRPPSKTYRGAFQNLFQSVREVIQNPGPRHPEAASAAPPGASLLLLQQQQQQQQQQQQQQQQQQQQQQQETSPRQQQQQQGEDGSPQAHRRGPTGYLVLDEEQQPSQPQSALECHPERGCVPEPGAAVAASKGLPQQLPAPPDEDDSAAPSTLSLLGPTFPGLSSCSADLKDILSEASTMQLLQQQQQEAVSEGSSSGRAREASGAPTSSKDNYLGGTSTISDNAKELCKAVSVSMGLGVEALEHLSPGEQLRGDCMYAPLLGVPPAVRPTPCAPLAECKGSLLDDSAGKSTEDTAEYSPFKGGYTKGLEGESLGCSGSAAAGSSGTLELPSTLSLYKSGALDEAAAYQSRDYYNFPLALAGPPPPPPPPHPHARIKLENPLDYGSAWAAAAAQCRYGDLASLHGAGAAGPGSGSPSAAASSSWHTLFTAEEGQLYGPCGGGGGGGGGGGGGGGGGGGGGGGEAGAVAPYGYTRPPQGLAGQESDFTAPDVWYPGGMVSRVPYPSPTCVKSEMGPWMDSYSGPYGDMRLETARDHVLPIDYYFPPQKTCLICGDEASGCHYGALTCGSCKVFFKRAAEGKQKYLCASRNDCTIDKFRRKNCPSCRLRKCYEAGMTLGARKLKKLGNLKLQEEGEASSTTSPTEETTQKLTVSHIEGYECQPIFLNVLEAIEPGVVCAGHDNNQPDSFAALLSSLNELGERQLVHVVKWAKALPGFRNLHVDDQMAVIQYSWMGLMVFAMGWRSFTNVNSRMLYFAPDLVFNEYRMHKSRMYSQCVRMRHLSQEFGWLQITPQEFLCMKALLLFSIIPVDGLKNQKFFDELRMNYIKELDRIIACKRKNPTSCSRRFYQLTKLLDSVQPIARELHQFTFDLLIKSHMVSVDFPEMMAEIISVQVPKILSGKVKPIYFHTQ
# Caspase-3 (Homo sapiens), sequence (P42574 29-175 limits assumed): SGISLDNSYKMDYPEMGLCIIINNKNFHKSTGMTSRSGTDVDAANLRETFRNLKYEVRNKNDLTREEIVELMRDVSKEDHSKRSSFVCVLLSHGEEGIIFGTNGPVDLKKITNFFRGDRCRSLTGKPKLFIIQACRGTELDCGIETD
# Caspase-3 (Homo sapiens), sequence (P42574 176-277 limits assumed): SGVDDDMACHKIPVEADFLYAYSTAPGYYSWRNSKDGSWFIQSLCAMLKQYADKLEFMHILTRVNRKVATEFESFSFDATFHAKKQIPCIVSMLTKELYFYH
# 5-hydroxytryptamine receptor 4 (Homo sapiens), sequence (Q13639 whole entry): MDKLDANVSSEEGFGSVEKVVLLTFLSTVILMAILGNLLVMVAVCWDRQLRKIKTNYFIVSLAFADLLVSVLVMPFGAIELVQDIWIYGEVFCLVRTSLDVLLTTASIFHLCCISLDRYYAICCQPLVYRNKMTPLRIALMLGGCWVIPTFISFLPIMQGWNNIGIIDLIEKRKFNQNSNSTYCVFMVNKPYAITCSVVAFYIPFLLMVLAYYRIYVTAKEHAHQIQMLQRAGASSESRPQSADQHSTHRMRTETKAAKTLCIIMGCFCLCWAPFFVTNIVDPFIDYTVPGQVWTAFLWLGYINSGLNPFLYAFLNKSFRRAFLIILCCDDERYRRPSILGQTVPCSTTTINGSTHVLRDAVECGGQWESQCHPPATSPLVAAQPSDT
# Kappa-type opioid receptor (Homo sapiens), sequence (P41145 whole entry): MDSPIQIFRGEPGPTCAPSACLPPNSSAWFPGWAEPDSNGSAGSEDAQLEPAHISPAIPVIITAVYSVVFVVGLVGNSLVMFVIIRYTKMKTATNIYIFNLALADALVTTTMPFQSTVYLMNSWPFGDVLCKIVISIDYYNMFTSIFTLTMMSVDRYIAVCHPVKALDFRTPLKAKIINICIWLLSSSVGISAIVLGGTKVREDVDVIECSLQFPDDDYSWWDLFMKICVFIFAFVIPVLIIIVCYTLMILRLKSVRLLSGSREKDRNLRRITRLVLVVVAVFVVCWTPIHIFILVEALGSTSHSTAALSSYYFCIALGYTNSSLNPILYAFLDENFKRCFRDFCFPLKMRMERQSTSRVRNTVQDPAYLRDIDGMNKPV
# Muscarinic acetylcholine receptor M4 (Homo sapiens), sequence (P08173 whole entry): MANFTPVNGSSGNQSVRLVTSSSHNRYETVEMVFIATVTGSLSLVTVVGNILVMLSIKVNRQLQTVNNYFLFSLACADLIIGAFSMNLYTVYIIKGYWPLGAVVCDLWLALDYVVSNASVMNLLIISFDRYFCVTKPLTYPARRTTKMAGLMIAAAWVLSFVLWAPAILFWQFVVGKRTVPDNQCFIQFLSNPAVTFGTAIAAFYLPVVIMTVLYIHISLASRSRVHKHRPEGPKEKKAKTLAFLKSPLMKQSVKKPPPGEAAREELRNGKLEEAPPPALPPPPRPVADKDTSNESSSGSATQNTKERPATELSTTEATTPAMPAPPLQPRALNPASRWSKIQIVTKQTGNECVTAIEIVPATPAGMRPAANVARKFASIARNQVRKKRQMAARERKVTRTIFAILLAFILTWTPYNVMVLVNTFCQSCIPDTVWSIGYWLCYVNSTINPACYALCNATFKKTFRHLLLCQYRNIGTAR
# Angiotensin-converting enzyme (Homo sapiens), sequence (P12821 whole entry): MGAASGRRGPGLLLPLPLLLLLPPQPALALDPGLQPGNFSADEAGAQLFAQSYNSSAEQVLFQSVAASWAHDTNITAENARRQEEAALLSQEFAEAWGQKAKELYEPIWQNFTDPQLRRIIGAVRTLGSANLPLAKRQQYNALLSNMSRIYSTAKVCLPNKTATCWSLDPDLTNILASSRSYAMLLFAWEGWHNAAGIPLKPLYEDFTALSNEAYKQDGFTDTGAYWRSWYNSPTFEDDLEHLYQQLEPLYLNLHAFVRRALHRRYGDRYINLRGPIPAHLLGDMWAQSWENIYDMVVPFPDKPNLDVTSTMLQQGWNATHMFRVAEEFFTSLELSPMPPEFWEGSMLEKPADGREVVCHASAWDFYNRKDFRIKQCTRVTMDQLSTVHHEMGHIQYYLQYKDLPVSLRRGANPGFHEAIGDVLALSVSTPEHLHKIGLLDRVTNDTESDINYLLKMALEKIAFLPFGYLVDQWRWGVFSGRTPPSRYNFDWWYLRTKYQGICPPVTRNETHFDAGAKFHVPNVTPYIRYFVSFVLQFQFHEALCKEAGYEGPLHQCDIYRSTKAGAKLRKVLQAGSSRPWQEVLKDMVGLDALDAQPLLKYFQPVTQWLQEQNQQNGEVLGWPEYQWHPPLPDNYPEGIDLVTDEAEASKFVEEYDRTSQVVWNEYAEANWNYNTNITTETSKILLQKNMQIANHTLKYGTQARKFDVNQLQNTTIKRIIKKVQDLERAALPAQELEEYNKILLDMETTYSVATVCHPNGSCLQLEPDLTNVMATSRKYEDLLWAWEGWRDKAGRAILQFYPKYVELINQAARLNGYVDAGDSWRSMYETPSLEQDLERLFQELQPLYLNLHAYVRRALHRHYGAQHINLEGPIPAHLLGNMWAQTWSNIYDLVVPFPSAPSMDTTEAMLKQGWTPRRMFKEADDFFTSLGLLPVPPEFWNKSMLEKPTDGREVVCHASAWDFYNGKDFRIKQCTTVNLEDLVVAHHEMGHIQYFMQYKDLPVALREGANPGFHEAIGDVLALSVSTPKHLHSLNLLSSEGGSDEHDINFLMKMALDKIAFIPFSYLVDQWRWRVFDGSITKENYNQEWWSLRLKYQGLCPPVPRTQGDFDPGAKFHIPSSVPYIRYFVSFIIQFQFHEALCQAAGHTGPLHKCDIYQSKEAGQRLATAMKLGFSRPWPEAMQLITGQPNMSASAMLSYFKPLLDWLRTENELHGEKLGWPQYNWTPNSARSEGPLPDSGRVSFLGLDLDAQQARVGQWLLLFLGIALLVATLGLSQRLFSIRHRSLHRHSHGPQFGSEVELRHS
# Motilin receptor (Homo sapiens), sequence (O43193 whole entry): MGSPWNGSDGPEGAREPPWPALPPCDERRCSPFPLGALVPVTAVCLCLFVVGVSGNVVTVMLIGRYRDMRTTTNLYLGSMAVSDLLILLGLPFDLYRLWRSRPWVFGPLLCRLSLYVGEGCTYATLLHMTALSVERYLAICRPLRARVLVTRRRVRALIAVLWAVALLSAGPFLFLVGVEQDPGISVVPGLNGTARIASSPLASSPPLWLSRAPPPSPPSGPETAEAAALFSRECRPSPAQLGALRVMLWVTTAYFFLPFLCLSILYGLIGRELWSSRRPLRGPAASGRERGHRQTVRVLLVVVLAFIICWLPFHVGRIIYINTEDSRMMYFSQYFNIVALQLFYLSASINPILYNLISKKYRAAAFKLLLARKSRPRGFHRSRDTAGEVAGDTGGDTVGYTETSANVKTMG
smiles,measurement,setting,value
COc1ccc2c(N[C@@H](C)Cc3cc(C)[nH]n3)ncnc2c1OC,inhibition,[1],< 50%
same,inhibition,[2],< 50%
same,IC50,[3],41.3 µM
same,inhibition at 10 µM,CYP3A4,< 50%
same,inhibition at 10 µM,MAO-A,< 50%
same,inhibition,[4],< 50%
same,IC50,[5],> 0.2 µM
same,inhibition,[6],< 50%
same,inhibition,[7],< 50%
same,inhibition,[8],< 50%
same,inhibition,Rattus norvegicus [9],< 50%
same,Cp(f),[10],7 nM
same,inhibition at 10 µM,CYP2C19,< 50%
same,inhibition,[11],< 50%
same,concentration at 0.5 h,[12],21 nM
same,inhibition,[13],< 50%
same,Ratio IC50,Homo sapiens [14],4540
same,Ratio IC50,Homo sapiens [15],369
same,inhibition,[16],< 50%
same,inhibition,[17],< 50%
same,Ratio IC50,Homo sapiens [18],5230
same,inhibition,[19],< 50%
same,inhibition,[20],< 50%
same,inhibition,[21],< 50%
same,inhibition,Caspase-3 (Homo sapiens),< 50%
same,IC50,[22],> 0.142 µM
same,inhibition,[23],< 50%
same,Ratio IC50,Homo sapiens [24],> 4760
same,inhibition,[25],< 50%
same,inhibition,[26],< 50%
same,inhibition,Rattus norvegicus [27],< 50%
same,inhibition,[28],< 50%
same,inhibition,[29],< 50%
same,Cp(f),[30],40 nM
same,inhibition,Rattus norvegicus [31],< 50%
same,inhibition,[32],< 50%
